From ChEMBL document CHEMBL3102736, “Synthesis and evaluation of cytotoxic activities of new guanidines derived from carbazoles” (Bioorg Med Chem Lett, 2014)
Active and inactive are the calls of the source. The calls are words filed in the database; no cut-off is given here.

Assays:
KB [1] = assay: Cytotoxicity against human KB cells at 10^-6 M after 72 hrs by MTS assay; type: functional
Procedure, shortened: (§1)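 KB and MRC5-SV2 cells grown in D-MEM with 10% fetal calf serum and antibiotics under 5% CO2. Seeded at 650–2000 cells/well and dosed 24 h later at 10^-6 or 10^-5 M from DMSO (1% final). After 72 h, MTS added for 3 h at 37 °C, then A490 read. % inhibition = (1 − OD treated/OD control) × 100.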

KB [2] = assay: Cytotoxicity against human KB cells at 10^-5 M after 72 hrs by MTS assay; type: functional; procedure, shortened: as §1
DNA [3] = assay: Binding affinity to calf thymus DNA at 10^-4 M by fluorescence assay; type: nucleic-acid assay; details: Bos taurus
Procedure, shortened: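 Fluorescence titration at 37 °C in 0.01 M Tris, pH 7.4. Compound working solution at 10^-4 M (diluted from a 10^-2 M DMSO stock); calf thymus DNA added at increasing levels across 25–100 µg/mL. Excitation at 290 nm, emission recorded over 330–390 nm.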

HL-60 = assay: Cytotoxicity against human HL60 cells after 72 hrs by MTS assay; type: functional, cell-based; details: HL-60, 72 h
Procedure, shortened: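 HL60 cells cultured in supplemented RPMI (10% fetal calf serum) under 5% CO2. Seeded at 650–2000 cells/well and treated 24 h later with compound from DMSO (1% final), 0.5 nM–10 µM. After 72 h, MTS added for 3 h at 37 °C, then A490 read. IC50 taken as 50% inhibition of proliferation; separate duplicate experiments.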

MCF7 [4] = assay: Cytotoxicity against human MCF7 cells at 10^-6 M after 72 hrs by MTS assay; type: functional, cell-based
Procedure, shortened: (§2)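 HCT116, MCF7 and PC3 cells grown in RPMI with 10% fetal calf serum and antibiotics under 5% CO2. Seeded at 650–2000 cells/well and dosed 24 h later at 10^-6 or 10^-5 M from DMSO (1% final). After 72 h, MTS added for 3 h at 37 °C, then A490 read. % inhibition = (1 − OD treated/OD control) × 100.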

MRC5 [5] = assay: Cytotoxicity against human MRC5 cells at 10^-5 M after 72 hrs by MTS assay; type: functional, cell-based; procedure, shortened: as §1
MRC5 [6] = assay: Cytotoxicity against human MRC5 cells at 10^-6 M after 72 hrs by MTS assay; type: functional, cell-based; procedure, shortened: as §1
DNA [7] = assay: Binding affinity to calf thymus DNA at 10^-4 M by UV-Visible spectrophotometry; type: nucleic-acid assay; details: Bos taurus
Procedure, shortened: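 Compound working solution at 10^-4 M (diluted from DMSO stock in 0.01 M Tris) in Tris buffer (0.01 M, pH 7.4) at 37 °C. UV-Vis absorption spectra (230–500 nm) recorded without and with calf thymus DNA at a fixed 100 µg/mL.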

PC-3 [8] = assay: Cytotoxicity against human PC3 cells at 10^-5 M after 72 hrs by MTS assay; type: functional, cell-based; procedure, shortened: as §2
HCT-116 [9] = assay: Cytotoxicity against human HCT116 cells at 10^-6 M after 72 hrs by MTS assay; type: functional, cell-based; procedure, shortened: as §2
PC-3 [10] = assay: Cytotoxicity against human PC3 cells at 10^-6 M after 72 hrs by MTS assay; type: functional, cell-based; procedure, shortened: as §2
HCT-116 [11] = assay: Cytotoxicity against human HCT116 cells at 10^-5 M after 72 hrs by MTS assay; type: functional, cell-based; procedure, shortened: as §2
MCF7 [12] = assay: Cytotoxicity against human MCF7 cells at 10^-5 M after 72 hrs by MTS assay; type: functional, cell-based; procedure, shortened: as §2

| Activity (DNA [3]) | Activity (DNA [7]) | Compound | inhibition at 1 µM (KB [1]) | inhibition at 10 µM (KB [2]) | IC50 (HL-60) | Activity (MCF7 [4]) | Activity (MRC5 [5]) | Activity (MRC5 [6]) | Activity (PC-3 [8]) | Activity (HCT-116 [9]) | Activity (PC-3 [10]) | Activity (HCT-116 [11]) | Activity (MCF7 [12]) |
| --- | --- | --- | --- | --- | --- | --- | --- | --- | --- | --- | --- | --- | --- |
| – | – | CCOC(=O)Oc1ccc2[nH]c3c(C)cc(N=C(N)N)c(C)c3c2c1 | 0% | 73% | – | – | – | – | – | – | – | – | – |
| Active | – | CCCN/C(N)=N/c1cc(C)c2[nH]c3ccccc3c2c1C | 18% | 91% | – | – | – | – | – | – | – | – | – |
| Active | – | CCCCN/C(N)=N/c1cc(C)c2[nH]c3ccccc3c2c1C | 5% | 98% | – | – | – | – | – | – | – | – | – |
| Active | – | Cc1cc(/N=C(\N)NC(C)(C)C)c(C)c2c1[nH]c1ccc(Br)cc12 | 16% | 100% | 4 µM | – | – | – | – | – | – | – | – |
| Active | Active | CCC(CC)N/C(N)=N/c1cc(C)c2[nH]c3ccc(Br)cc3c2c1C | 15% | 100% | 3.1 µM | inactive | Active | inactive | Active | inactive | inactive | Active | Active |
| Active | – | CCCCN/C(N)=N/c1cc(C)c2[nH]c3ccc(Br)cc3c2c1C | 26% | 100% | 3.5 µM | – | – | – | – | – | – | – | – |
